pEC50, pIC50: −log10 of the molar value.
What was measured:
[1] = Selectivity index, ratio of CC50 for cytotoxicity against human MT4 cells to EC50 for antiviral activity against wild type HIV-1 IIIB infected in human MT4 cells; assay type: toxicity, cell-based; settings: read-out: Ratio CC50/EC50
Method in brief: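 Selectivity index calculated as CC50/EC50 ratio, both values from MTT viability readout in MT-4 cells, antiviral arm using wild-type HIV-1 IIIB.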

[2] = test system: Human immunodeficiency virus 1; assay: Antiviral activity against wild type HIV-1 IIIB infected in human MT4 cells […]; assay type: functional, organism-based; settings: Human immunodeficiency virus 1, IIIB
[3] = Cytotoxicity against human MT4 cells by MTT assay; assay type: toxicity, cell-based
[4] = test system: Human immunodeficiency virus 1; assay: Antiviral activity against HIV-1 harboring L100I mutant infected in human MT4 cells […]; assay type: functional, organism-based; settings: Human immunodeficiency virus 1, MT4
[5] = test system: Human immunodeficiency virus 1; assay: Antiviral activity against HIV-1 harboring K103N mutant infected in human MT4 cells […]; assay type: functional, organism-based; settings: Human immunodeficiency virus 1, MT4
[6] = test system: Human immunodeficiency virus 1; assay: Antiviral activity against HIV-1 harboring E138K mutant infected in human MT4 cells […]; assay type: functional, organism-based; settings: Human immunodeficiency virus 1, MT4
[7] = target: Human immunodeficiency virus type 1 reverse transcriptase (Human immunodeficiency virus 1, UniProt Q72547); assay: Inhibition of wild type HIV-1 Reverse transcriptase
[8] = test system: Human immunodeficiency virus 1; assay: Antiviral activity against HIV-1 harboring Y181C mutant infected in human MT4 cells […]; assay type: functional, organism-based; settings: Human immunodeficiency virus 1, MT4
[9] = test system: Human immunodeficiency virus 1; assay: Antiviral activity against HIV-1 harboring Y188L mutant infected in human MT4 cells assessed as inhibition of virus-induced cytopathic effect by MTT assay; settings: Human immunodeficiency virus 1, MT4

SMILES	selectivity ratio [1]	pEC50 [2]	CC50 [3]	pEC50 [4]	pEC50 [5]	pEC50 [6]	pIC50 [7]	pEC50 [8]	pEC50 [9]
CC(C)NC(c1ccnc(Nc2ccc(C#N)cc2)n1)c1ccc(-c2ccc(C#N)cc2)cc1OC(F)(F)F (centres undefined)	24	6.03	23000 nM	–	–	–	–	–	–
CCNC(c1ccnc(Nc2ccc(C#N)cc2)n1)c1ccc(-c2ccc(C#N)cc2)cc1F (centres undefined)	87	6.45	31000 nM	–	–	–	–	–	–
N#Cc1ccc(Nc2nccc(C(NC3CC3)c3ccc(-c4ccc(C#N)cc4)cc3C(F)(F)F)n2)cc1 (centres undefined)	250	6.53	75000 nM	–	–	–	–	–	–
C/N=C(/c1ccnc(Nc2ccc(C#N)cc2)n1)c1ccc(-c2ccc(C#N)cc2)cc1Cl	> 7140	8.22	> 45000 nM	6.83	6.89	7.29	7.16	6.72	5.42
CNC(c1ccnc(Nc2ccc(C#N)cc2)n1)c1ccc(-c2ccc(C#N)cc2)cc1C (centres undefined)	367	7.48	12000 nM	5.61	6.13	6.55	6.82	5.96	5.04
N#Cc1ccc(Nc2nccc(/C(=N/N)c3ccc(-c4ccc(C#N)cc4)cc3F)n2)cc1	> 6210	8.15	> 46000 nM	7.16	6.90	6.71	7.70	6.68	< 4.34
N#Cc1ccc(Nc2nccc(C(NC3CC3)c3ccc(-c4ccc(C#N)cc4)cc3Cl)n2)cc1 (centres undefined)	> 1800	6.83	> 262000 nM	–	–	–	–	–	–
CC(C)NC(c1ccnc(Nc2ccc(C#N)cc2)n1)c1ccc(-c2ccc(C#N)cc2)cc1Cl (centres undefined)	130	6.64	30000 nM	–	–	–	–	–	–
CCCNC(c1ccnc(Nc2ccc(C#N)cc2)n1)c1ccc(-c2ccc(C#N)cc2)cc1F (centres undefined)	> 1060	6.59	> 270000 nM	–	–	–	–	–	–
CCNC(c1ccnc(Nc2ccc(C#N)cc2)n1)c1ccc(-c2ccc(C#N)cc2)cc1Cl (centres undefined)	187	7.00	19000 nM	–	–	–	–	–	–
Cc1cc(-c2ccc(C#N)cc2)ccc1C(NC(C)C)c1ccnc(Nc2ccc(C#N)cc2)n1 (centres undefined)	495	6.78	82000 nM	–	–	–	–	–	–
C/N=C(/c1ccnc(Nc2ccc(C#N)cc2)n1)c1ccc(-c2ccc(C#N)cc2)cc1C	> 3940	7.92	> 47000 nM	5.81	6.43	7.09	7.24	6.38	< 4.33
CC(C)NC(c1ccnc(Nc2ccc(C#N)cc2)n1)c1ccc(-c2ccc(C#N)cc2)cc1C(F)(F)F (centres undefined)	25	5.92	29000 nM	–	–	–	–	–	–
N#Cc1ccc(Nc2nccc(C(NCC(F)(F)F)c3ccc(-c4ccc(C#N)cc4)cc3Cl)n2)cc1 (centres undefined)	> 1070	6.64	> 241000 nM	–	–	–	–	–	–
N#Cc1ccc(Nc2nccc(C(NCCCO)c3ccc(-c4ccc(C#N)cc4)cc3Cl)n2)cc1 (centres undefined)	345	7.17	23000 nM	–	–	–	–	–	–
CCNC(c1ccnc(Nc2ccc(C#N)cc2)n1)c1ccc(-c2ccc(C#N)cc2)cc1C(F)(F)F (centres undefined)	146	6.82	22000 nM	–	–	–	–	–	–
O=C1Nc2ccc(Cl)cc2[C@@](C#CC2CC2)(C(F)(F)F)O1 [EFAVIRENZ]	–	–	> 6300 nM	–	–	–	–	8.10	–
C/N=C(/c1ccnc(Nc2ccc(C#N)cc2)n1)c1ccc(-c2ccc(C#N)cc2)cc1C(F)(F)F	3280	7.46	119000 nM	6.45	6.38	6.54	6.74	6.36	5.52
N#CCCNC(c1ccnc(Nc2ccc(C#N)cc2)n1)c1ccc(-c2ccc(C#N)cc2)cc1Cl (centres undefined)	> 3600	7.15	> 255000 nM	–	–	–	–	–	–
CC(C)NC(c1ccnc(Nc2ccc(C#N)cc2)n1)c1ccc(-c2ccc(C#N)cc2)cc1F (centres undefined)	70	6.19	45000 nM	–	–	–	–	–	–
C/N=C(/c1ccnc(Nc2ccc(C#N)cc2)n1)c1ccc(-c2ccc(C#N)cc2)cc1OC(F)(F)F	> 19100	7.89	> 251000 nM	6.52	6.55	6.91	6.66	6.44	4.70
CCNC(c1ccnc(Nc2ccc(C#N)cc2)n1)c1ccc(-c2ccc(C#N)cc2)cc1C (centres undefined)	188	7.20	12000 nM	–	–	–	–	–	–
CCNC(c1ccnc(Nc2ccc(C#N)cc2)n1)c1ccc(-c2ccc(C#N)cc2)cc1OC(F)(F)F (centres undefined)	43	6.30	21000 nM	–	–	–	–	–	–

Reference: ChEMBL document CHEMBL6153064, “Structure-based discovery of novel diarylpyrimidines as potent and selective Non-Nucleoside reverse transcriptase inhibitors: From CH(CN)-Biphenyl-Diarylpyrimidines to CNNH2-Biphenyl-Diarylpyrimidines” (Eur J Med Chem, 2025)
